From PMC2647014 (Journal of the American Chemical Society, 2008)

Columns and labels:
[1] = Stability to hydrolysis of the imide ring in PBS buffer; assay type: physicochemical
Outline: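 Fluorophore-bearing model peptides are incubated in PBS at pH 6, 7 and 8 and 28 °C, with fluorescence monitored in a 96-well plate over 24 hrs. For the 4-DMAP peptide, percent conversion is the percent loss of fluorescence from time zero.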

[2] = cited from earlier work
[3] = Stability toward 4-methylpiperidine / piperidine; assay type: physicochemical; details: during preparation of fluorescent peptides by SPPS
Outline: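 Resin-bound model peptides are treated with 4-methylpiperidine under conditions simulating a standard Fmoc-deprotection cycle. Treated and untreated samples are cleaved from the resin under acidic conditions. Crude mixtures are analysed by HPLC and ESI mass spectrometry for hydrolysis byproducts.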

[4] = Photophysical properties of the fluorescent KR peptides; assay type: physicochemical; details: visible spectrum

Compound: CN(C)c1ccc2c(c1)C(=O)NC2=O [4-DMAP, 4-N,N-dimethylaminophthalimide, reference compound]
- hydrolysis product fluorescence (in words) ([1]; hydrolysis of the imide ring, high pH): non-fluorescent byproduct

Compound: CN(C)c1ccc2c3c(cccc13)C(=O)NC2=O [4-DMN, 4-N,N-dimethylamino-1,8-naphthalimide]
- fluorescence emission after 24 hrs (in words) ([1]; PBS buffer, 28 °C, 24 hrs, Figure 2b, harshest conditions anticipated): no significant change in fluorescence

Compound: CN(C)c1ccc2cc3c(cc2c1)C(=O)NC3=O [6-DMN, 6-N,N-dimethylamino-2,3-naphthalimide, reference compound]
- emission maximum of fluorescent species from hydrolysis ([1]; hydrolysis product, high pH): 470-480 nm

Compound: CN(C)c1ccc2cc(C(=O)CBr)ccc2c1 [BADAN, 6-bromoacetyl-2-dimethylaminonaphthalene]
- fluorescence quantum yield in water (Φwater) [2]: 0.18

Compound: CN(C)c1ccc2c3c(cccc13)C(=O)N(C[C@H](NC(=O)OCC1c3ccccc3-c3ccccc31)C(=O)O)C2=O [compound 4, N-α-Fmoc-(4-N,N-Dimethylamino-1,8-naphthalimido)-alanine]
- susceptibility to piperidine (in words) [3]: shows no susceptibility to piperidine

Compound: CN(C)c1ccc2c3c(cccc13)C(=O)N(C[C@H](N)C(=O)O)C2=O [4-DMNA, 4-N,N-dimethylamino-1,8-naphthalimidoalanine]
- wavelength of excitation of the fluorophore / amino acid [4]: 400-450 nm
- relative stability of fluorescent side-chain (in words) ([1]; compared with 4-DAPA and 6-DMNA): significantly more stable than those of 4-DAPA and 6-DMNA
